Data: ChEMBL document CHEMBL4765291, “Design, synthesis and biological evaluation of novel 3,4-dihydro-2(1H)-quinolinone derivatives as potential chitin synthase inhibitors and antifungal agents” (Eur J Med Chem, 2020)
pIC50: −log10 of the molar value. Values after ≈ are worked out from the molar mass of the structure shown.

How the values were obtained:
Bacillus subtilis = assay: Antibacterial activity against Bacillus subtilis ATCC 6633; assay type: functional
In short: (§1)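 Two-fold serial broth dilution in 96-well plates following National Committee standards; compounds tested at different concentrations. Medium: beef extract peptone (1% peptone, 0.3% beef extract, 0.5% NaCl). Incubation 18–24 h. MIC recorded; streptomycin and norfloxacin as control drugs; each group tested in triplicate.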

Staphylococcus aureus [1] = assay: Antibacterial activity against Staphylococcus aureus ATCC 25923; assay type: functional; in short: as §1
Candida tropicalis = assay: Inhibition of Candida tropicalis ATCC 750 chitin synthase at 300 ug/ml using UDP-GlcNAc as substrate relative to control; conditions: dose 300.0 µg/ml
In short: (§2)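 Chitin synthase prepared from C. tropicalis ATCC 750 by low- and high-speed centrifugation. DMSO stocks (10 mg/mL) diluted in 50 mM Tris-HCl pH 7.5; test concentrations 300–9.375 µg/mL. Chitin synthesized in WGA-coated wells, bound with WGA-HRP, washed, developed with TMB/H2O2, stopped with 2 M H2SO4, OD read. Duplicate; polyoxin B positive control.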

Proteus vulgaris = assay: Antibacterial activity against Bacillus proteus ATCC 8427; assay type: functional; in short: as §1
Aspergillus fumigatus = assay: Antifungal activity against Aspergillus fumigatus GIMCC 3.19 incubated for 48 hrs by two-fold broth dilution analysis; assay type: functional
In short: (§3)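 Stock solutions in DMSO, diluted to 0.25–512 µg/mL; two-fold serial broth dilution in 96-well plates. Fungi grown on modified Sabouraud chloramphenicol agar (1% peptone, 2% glucose, […]). Incubated 48 h at 37 °C, then MIC (µg/mL) recorded. Fluconazole and polyoxin B as positive controls; each group tested in triplicate.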

Cryptococcus neoformans = assay: Antifungal activity against Cryptococcus neoformans ATCC 32719 incubated for 48 hrs by two-fold broth dilution analysis; assay type: functional; in short: as §3
Aspergillus flavus = assay: Antifungal activity against Aspergillus flavus ATCC 16870 incubated for 48 hrs by two-fold broth dilution analysis; assay type: functional; in short: as §3
Candida albicans [2] = assay: Antifungal activity against Candida albicans ATCC 76615 incubated for 48 hrs by two-fold broth dilution analysis; assay type: functional; in short: as §3
Escherichia coli = assay: Antibacterial activity against Escherichia coli JM 109
Pseudomonas aeruginosa = assay: Antibacterial activity against Pseudomonas aeruginosa ATCC 9027; assay type: functional; in short: as §1
Staphylococcus aureus [3] = assay: Antibacterial activity against methicillin-resistant Staphylococcus aureus N. 315; assay type: functional
In short: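 Two-fold serial broth dilution in 96-well plates per national clinical standard; beef extract peptone medium (1% peptone, 0.3% beef extract, 0.5% NaCl, […]). Compounds from DMSO stock diluted to test concentrations; incubation 18–24 h. MIC recorded; each group tested independently in triplicate.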

Candida albicans [4] = assay: Antifungal activity against Candida albicans ATCC 90023 incubated for 48 hrs by two-fold broth dilution analysis; assay type: functional; in short: as §3
[5] = Inhibition of Candida tropicalis ATCC 750 chitin synthase using UDP-GlcNAc as substrate; in short: as §2

With `O=C(/C=C/C(=O)NC1Cc2ccccc2NC1=O)Nc1ccccc1Cl` (stereo not drawn) the MIC (Bacillus subtilis) was 512 µg/mL (≈ 1380 µM), the MIC (Staphylococcus aureus [1]) was 128 µg/mL (≈ 346 µM) and the inhibition (Candida tropicalis) was 46.7%. For the same molecule, the MIC (Proteus vulgaris) was 512 µg/mL (≈ 1380 µM), the MIC (Aspergillus fumigatus) was 8 µg/mL (≈ 21.6 µM) and the MIC (Cryptococcus neoformans) was 16 µg/mL (≈ 43.3 µM). It also gave an MIC (Aspergillus flavus) of 8 µg/mL (≈ 21.6 µM), an MIC (Candida albicans [2]) of 4 µg/mL (≈ 10.8 µM) and an MIC (Escherichia coli) of 256 µg/mL (≈ 692 µM). For the same molecule, the MIC (Pseudomonas aeruginosa) was 256 µg/mL (≈ 692 µM), the MIC (Staphylococcus aureus [3]) was 512 µg/mL (≈ 1380 µM) and the MIC (Candida albicans [4]) was 2 µg/mL (≈ 5.41 µM).
`O=C(/C=C/C(=O)NC1Cc2ccccc2NC1=O)Nc1ccccc1[N+](=O)[O-]` (stereo not drawn) gave an MIC (Bacillus subtilis) of 256 µg/mL (≈ 673 µM), a pIC50 [5] of 3.49 and an MIC (Staphylococcus aureus [1]) of 128 µg/mL (≈ 337 µM). It also gave an inhibition (Candida tropicalis) of 53.3%, an MIC (Proteus vulgaris) of 256 µg/mL (≈ 673 µM) and an MIC (Aspergillus fumigatus) of 8 µg/mL (≈ 21 µM). It also gave an MIC (Cryptococcus neoformans) of 4 µg/mL (≈ 10.5 µM), an MIC (Aspergillus flavus) of 4 µg/mL (≈ 10.5 µM) and an MIC (Candida albicans [2]) of 4 µg/mL (≈ 10.5 µM). The MIC (Escherichia coli) was 256 µg/mL (≈ 673 µM), the MIC (Pseudomonas aeruginosa) was 256 µg/mL (≈ 673 µM) and the MIC (Staphylococcus aureus [3]) was 256 µg/mL (≈ 673 µM). The MIC (Candida albicans [4]) was 2 µg/mL (≈ 5.26 µM).
In the case of `O=C(/C=C/C(=O)NC1Cc2ccccc2NC1=O)Nc1cccc(Br)c1` (stereo not drawn), the MIC (Bacillus subtilis) was 256 µg/mL (≈ 618 µM), the MIC (Staphylococcus aureus [1]) was 128 µg/mL (≈ 309 µM) and the inhibition (Candida tropicalis) was 45.2%. It also gave an MIC (Proteus vulgaris) of 256 µg/mL (≈ 618 µM), an MIC (Aspergillus fumigatus) of 4 µg/mL (≈ 9.66 µM) and an MIC (Cryptococcus neoformans) of 32 µg/mL (≈ 77.2 µM). It also gave an MIC (Aspergillus flavus) of 4 µg/mL (≈ 9.66 µM), an MIC (Candida albicans [2]) of 2 µg/mL (≈ 4.83 µM) and an MIC (Escherichia coli) of 256 µg/mL (≈ 618 µM). The MIC (Pseudomonas aeruginosa) was 256 µg/mL (≈ 618 µM), the MIC (Staphylococcus aureus [3]) was 512 µg/mL (≈ 1240 µM) and the MIC (Candida albicans [4]) was 1 µg/mL (≈ 2.41 µM).
For `Cc1ccc(NC(=O)/C=C/C(=O)NC2Cc3ccccc3NC2=O)cc1` (stereo not drawn), the MIC (Bacillus subtilis) was 512 µg/mL (≈ 1470 µM), the pIC50 [5] was 3.59 and the MIC (Staphylococcus aureus [1]) was 128 µg/mL (≈ 366 µM). For the same molecule, the inhibition (Candida tropicalis) was 58.7%, the MIC (Proteus vulgaris) was 256 µg/mL (≈ 733 µM) and the MIC (Aspergillus fumigatus) was 4 µg/mL (≈ 11.4 µM). It also gave an MIC (Cryptococcus neoformans) of 16 µg/mL (≈ 45.8 µM), an MIC (Aspergillus flavus) of 4 µg/mL (≈ 11.4 µM) and an MIC (Candida albicans [2]) of 4 µg/mL (≈ 11.4 µM). It also gave an MIC (Escherichia coli) of 256 µg/mL (≈ 733 µM), an MIC (Pseudomonas aeruginosa) of 512 µg/mL (≈ 1470 µM) and an MIC (Staphylococcus aureus [3]) of 256 µg/mL (≈ 733 µM). For the same molecule, the MIC (Candida albicans [4]) was 2 µg/mL (≈ 5.72 µM).
Work on `COc1ccc(NC(=O)/C=C/C(=O)NC2Cc3ccccc3NC2=O)cc1` (stereo not drawn) yielded an MIC (Bacillus subtilis) of 256 µg/mL (≈ 701 µM), a pIC50 [5] of 3.68 and an MIC (Staphylococcus aureus [1]) of 128 µg/mL (≈ 350 µM). It also gave an inhibition (Candida tropicalis) of 74.6%, an MIC (Proteus vulgaris) of 256 µg/mL (≈ 701 µM) and an MIC (Aspergillus fumigatus) of 4 µg/mL (≈ 10.9 µM). The MIC (Cryptococcus neoformans) was 16 µg/mL (≈ 43.8 µM), the MIC (Aspergillus flavus) was 2 µg/mL (≈ 5.47 µM) and the MIC (Candida albicans [2]) was 2 µg/mL (≈ 5.47 µM). For the same molecule, the MIC (Escherichia coli) was 512 µg/mL (≈ 1400 µM), the MIC (Pseudomonas aeruginosa) was 512 µg/mL (≈ 1400 µM) and the MIC (Staphylococcus aureus [3]) was 256 µg/mL (≈ 701 µM). It also gave an MIC (Candida albicans [4]) of 1 µg/mL (≈ 2.74 µM).
For `O=C(/C=C/C(=O)NC1Cc2ccccc2NC1=O)Nc1ccc(Cl)cc1` (stereo not drawn), the MIC (Bacillus subtilis) was 256 µg/mL (≈ 692 µM), the MIC (Staphylococcus aureus [1]) was 128 µg/mL (≈ 346 µM) and the inhibition (Candida tropicalis) was 50.5%. The MIC (Proteus vulgaris) was 512 µg/mL (≈ 1380 µM), the MIC (Aspergillus fumigatus) was 8 µg/mL (≈ 21.6 µM) and the MIC (Cryptococcus neoformans) was 4 µg/mL (≈ 10.8 µM). The MIC (Aspergillus flavus) was 4 µg/mL (≈ 10.8 µM), the MIC (Candida albicans [2]) was 4 µg/mL (≈ 10.8 µM) and the MIC (Escherichia coli) was 256 µg/mL (≈ 692 µM). For the same molecule, the MIC (Pseudomonas aeruginosa) was 512 µg/mL (≈ 1380 µM), the MIC (Staphylococcus aureus [3]) was 512 µg/mL (≈ 1380 µM) and the MIC (Candida albicans [4]) was 2 µg/mL (≈ 5.41 µM).
Molecule `Cc1ccccc1NC(=O)/C=C/C(=O)NC1Cc2ccccc2NC1=O` (stereo not drawn) has an MIC (Bacillus subtilis) of 512 µg/mL (≈ 1470 µM), a pIC50 [5] of 3.42 and an MIC (Staphylococcus aureus [1]) of 128 µg/mL (≈ 366 µM). The inhibition (Candida tropicalis) was 67.3%, the MIC (Proteus vulgaris) was 256 µg/mL (≈ 733 µM) and the MIC (Aspergillus fumigatus) was 4 µg/mL (≈ 11.4 µM). For the same molecule, the MIC (Cryptococcus neoformans) was 16 µg/mL (≈ 45.8 µM), the MIC (Aspergillus flavus) was 4 µg/mL (≈ 11.4 µM) and the MIC (Candida albicans [2]) was 1 µg/mL (≈ 2.86 µM). For the same molecule, the MIC (Escherichia coli) was 256 µg/mL (≈ 733 µM), the MIC (Pseudomonas aeruginosa) was 512 µg/mL (≈ 1470 µM) and the MIC (Staphylococcus aureus [3]) was 256 µg/mL (≈ 733 µM). It also gave an MIC (Candida albicans [4]) of 2 µg/mL (≈ 5.72 µM).
For `O=C(/C=C/C(=O)NC1Cc2ccccc2NC1=O)Nc1ccc(F)c(F)c1` (stereo not drawn), the MIC (Bacillus subtilis) was 512 µg/mL (≈ 1380 µM), the pIC50 [5] was 3.47 and the MIC (Staphylococcus aureus [1]) was 256 µg/mL (≈ 689 µM). It also gave an inhibition (Candida tropicalis) of 66.5%, an MIC (Proteus vulgaris) of 512 µg/mL (≈ 1380 µM) and an MIC (Aspergillus fumigatus) of 8 µg/mL (≈ 21.5 µM). It also gave an MIC (Cryptococcus neoformans) of 16 µg/mL (≈ 43.1 µM), an MIC (Aspergillus flavus) of 8 µg/mL (≈ 21.5 µM) and an MIC (Candida albicans [2]) of 4 µg/mL (≈ 10.8 µM). The MIC (Escherichia coli) was 512 µg/mL (≈ 1380 µM), the MIC (Pseudomonas aeruginosa) was 512 µg/mL (≈ 1380 µM) and the MIC (Staphylococcus aureus [3]) was 512 µg/mL (≈ 1380 µM). The MIC (Candida albicans [4]) was 2 µg/mL (≈ 5.39 µM).
With `NC(=O)OC[C@H](O)[C@@H](O)[C@H](N)C(=O)N[C@H](C(=O)O)[C@H]1O[C@@H](n2cc(CO)c(=O)[nH]c2=O)[C@H](O)[C@@H]1O` [POLYOXIN B] the pIC50 [5] was 4.05, the inhibition (Candida tropicalis) was 87.5% and the MIC (Aspergillus fumigatus) was 2 µg/mL (≈ 3.94 µM). For the same molecule, the MIC (Cryptococcus neoformans) was 4 µg/mL (≈ 7.88 µM), the MIC (Aspergillus flavus) was 4 µg/mL (≈ 7.88 µM) and the MIC (Candida albicans [2]) was 2 µg/mL (≈ 3.94 µM). For the same molecule, the MIC (Candida albicans [4]) was 4 µg/mL (≈ 7.88 µM).
Work on `OC(Cn1cncn1)(Cn1cncn1)c1ccc(F)cc1F` [FLUCONAZOLE] yielded an MIC (Aspergillus fumigatus) of 2 µg/mL (≈ 6.53 µM), an MIC (Cryptococcus neoformans) of 2 µg/mL (≈ 6.53 µM) and an MIC (Aspergillus flavus) of 2 µg/mL (≈ 6.53 µM). It also gave an MIC (Candida albicans [2]) of 1 µg/mL (≈ 3.27 µM) and an MIC (Candida albicans [4]) of 1 µg/mL (≈ 3.27 µM).
